Series [1] concerns the target T1, C-C chemokine receptor type 1 (Homo sapiens, UniProt P32246).
T1 sequence (P32246 whole entry): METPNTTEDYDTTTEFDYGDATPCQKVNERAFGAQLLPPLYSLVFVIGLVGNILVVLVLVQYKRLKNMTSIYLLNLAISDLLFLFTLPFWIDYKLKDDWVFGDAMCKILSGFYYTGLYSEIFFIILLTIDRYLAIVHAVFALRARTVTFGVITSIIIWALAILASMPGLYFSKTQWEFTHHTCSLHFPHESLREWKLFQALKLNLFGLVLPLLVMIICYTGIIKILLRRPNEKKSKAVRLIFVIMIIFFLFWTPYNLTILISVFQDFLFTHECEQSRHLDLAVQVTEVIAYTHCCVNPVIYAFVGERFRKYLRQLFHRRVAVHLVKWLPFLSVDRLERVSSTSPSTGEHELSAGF
As to the kind of experiment: Displacement of [125I]MIP-1-alpha from human recombinant CCR1 expressed in HEK293 cells. The series is classed as cell-based. In a few lines: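 Scintillation proximity binding in 384-well format. Membranes (50 µg/mL) were mixed with SPA beads (10 mg/mL) in buffer of 130 mM NaCl, 5 mM KCl, 1 mM MnCl₂, 50 mM Tris HCl pH 7.4 and 0.1% BSA. Varied compound concentrations added with [¹²⁵I]MIP-1α at 0.1 nM final. Plates spun, incubated 4 h, then counted.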

The nature of series [2]: Metabolic stability in rat liver microsomes assessed as compound remaining at 1 uM after 30 mins by LC/MS. Type of series: ADME, Microsome. The settings on record: read-out: Stability. In a few lines: (§1)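 Compound at 1 µM incubated with rat or human liver microsomes (300 nM cytochrome P450) in phosphate buffer pH 7.4 with 1 mM NADPH for 30 min at 37 °C. Stopped with acetonitrile and centrifuged. Percent remaining at 30 min determined by LC/MS.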

A short description of series [3]: Metabolic stability in human liver microsomes assessed as compound remaining at 1 uM after 30 mins by LC/MS. The series is classed as ADME, Microsome. The settings on record: read-out: Stability. In a few lines:
as §1

Series [4] in a line: AUC(0 to 6 hrs) in Sprague-Dawley rat at 5 mg/kg, po. The series is classed as ADME, organism-based. The arrangement: time < 6 hr, dose 5 mg/kg, route oral. The settings on record: plasma. The method, boiled down: (§2)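 Male Sprague-Dawley rats, three to four per compound, given 5 mg/kg by oral gavage in 0.5% methyl cellulose, either singly or in a cassette. Serial blood drawn from an indwelling arterial cannula up to 6 or 24 h. Plasma proteins precipitated, and parent compound quantified by LC/MS/MS.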

Series [5] is described as follows: Cmax in Sprague-Dawley rat at 5 mg/kg, po. The arrangement: dose 5 mg/kg, route oral. The settings on record: in vivo. Type of series: ADME, organism-based. In a few lines:
as §2

Series [6] can be described thus: (§3) AUC(0 to infinity) in Sprague-Dawley rat at 5 mg/kg, po. The settings on record: Sprague-Dawley, plasma. Type of series: ADME, organism-based, Plasma. The arrangement: time infinity, dose 5 mg/kg, route oral. The method, boiled down:
as §2

The subject of series [7] is Rattus norvegicus. The series is described as §3. Type of series: ADME, organism-based, Plasma. The settings on record: in vivo. Details: time infinity, dose 5 mg/kg, route oral. The method, boiled down:
as §2

The nature of series [8]: Oral bioavailability in Sprague-Dawley rat at 5 mg/kg. The series is classed as ADME, organism-based. Conditions: in vivo. The method, boiled down: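 Oral dosing was 5 mg/kg by gavage in 0.5% methyl cellulose to male Sprague-Dawley rats (three to four), with a 1 mg/kg intravenous dose via indwelling catheter for comparison. Serial arterial-cannula blood sampling. Parent compound in protein-precipitated plasma measured by LC/MS/MS.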

The nature of series [9]: Half life in Sprague-Dawley rat at 5 mg/kg, po. Conditions: in vivo. Details: dose 5 mg/kg, route oral. Type of series: ADME, organism-based. The method, boiled down: as §2
Series [10] has as its target T2, C-C chemokine receptor type 4 (Homo sapiens) (UniProt P51679).
T2 sequence (whole entry): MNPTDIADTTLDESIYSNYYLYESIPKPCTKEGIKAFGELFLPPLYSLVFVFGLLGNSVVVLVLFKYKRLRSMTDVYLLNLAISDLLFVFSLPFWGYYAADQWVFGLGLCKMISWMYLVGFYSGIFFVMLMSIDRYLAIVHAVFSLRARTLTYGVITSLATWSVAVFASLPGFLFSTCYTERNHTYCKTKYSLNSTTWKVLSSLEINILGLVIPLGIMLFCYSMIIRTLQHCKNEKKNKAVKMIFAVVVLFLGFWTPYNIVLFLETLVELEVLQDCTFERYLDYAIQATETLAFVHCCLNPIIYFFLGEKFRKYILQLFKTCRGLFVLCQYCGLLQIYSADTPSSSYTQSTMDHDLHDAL
As to the kind of experiment: Inhibition of CCR4.

In series [11] the target is C-C chemokine receptor type 2 (Homo sapiens) (UniProt P41597). As to the kind of experiment: Inhibition of CCR2b.
Sequence of C-C chemokine receptor type 2 (Homo sapiens) (P41597 whole entry, looked up): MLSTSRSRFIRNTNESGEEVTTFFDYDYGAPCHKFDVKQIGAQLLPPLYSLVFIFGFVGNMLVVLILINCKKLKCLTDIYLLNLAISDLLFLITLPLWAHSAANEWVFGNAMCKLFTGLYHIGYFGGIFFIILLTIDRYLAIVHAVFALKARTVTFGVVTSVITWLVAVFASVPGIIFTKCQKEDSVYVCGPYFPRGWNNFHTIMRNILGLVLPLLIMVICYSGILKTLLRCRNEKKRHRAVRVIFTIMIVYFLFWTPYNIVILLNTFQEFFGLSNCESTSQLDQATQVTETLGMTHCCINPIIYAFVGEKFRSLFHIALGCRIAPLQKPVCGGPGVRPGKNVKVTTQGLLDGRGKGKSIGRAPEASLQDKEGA
Series [12] concerns the target C-C chemokine receptor type 5 (Homo sapiens) (UniProt P51681). As to the kind of experiment: Inhibition of CCR5.
Series [13] deals with T3, C-X-C chemokine receptor type 1 (Homo sapiens) (UniProt P25024).
T3 sequence (whole entry): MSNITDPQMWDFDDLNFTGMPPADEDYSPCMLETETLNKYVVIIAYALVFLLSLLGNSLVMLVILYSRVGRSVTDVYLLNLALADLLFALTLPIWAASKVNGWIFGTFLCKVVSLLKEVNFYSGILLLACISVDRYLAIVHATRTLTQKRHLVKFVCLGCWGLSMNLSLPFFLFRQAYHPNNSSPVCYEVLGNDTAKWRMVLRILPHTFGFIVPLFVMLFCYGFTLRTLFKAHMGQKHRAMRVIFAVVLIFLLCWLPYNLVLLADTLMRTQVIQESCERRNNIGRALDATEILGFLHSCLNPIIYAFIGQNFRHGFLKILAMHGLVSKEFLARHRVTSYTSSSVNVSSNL
Briefly: Inhibition of CXCR1.

Series [14] has as its target T4, C-X-C chemokine receptor type 2 (Homo sapiens) (UniProt P25025).
T4 sequence (whole entry): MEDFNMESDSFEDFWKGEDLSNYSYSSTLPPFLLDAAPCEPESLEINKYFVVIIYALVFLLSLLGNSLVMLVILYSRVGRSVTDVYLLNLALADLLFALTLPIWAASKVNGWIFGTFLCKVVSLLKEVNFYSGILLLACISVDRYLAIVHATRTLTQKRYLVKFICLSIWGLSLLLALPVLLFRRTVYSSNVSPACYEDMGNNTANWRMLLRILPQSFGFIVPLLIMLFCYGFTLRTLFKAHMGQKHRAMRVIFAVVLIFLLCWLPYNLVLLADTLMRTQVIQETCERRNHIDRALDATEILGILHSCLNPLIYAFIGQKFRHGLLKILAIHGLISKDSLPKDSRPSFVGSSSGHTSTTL
Briefly: Inhibition of CXCR2.

The target in series [15] is T5, CX3C chemokine receptor 1 (Homo sapiens) (UniProt P49238).
T5 sequence (whole entry): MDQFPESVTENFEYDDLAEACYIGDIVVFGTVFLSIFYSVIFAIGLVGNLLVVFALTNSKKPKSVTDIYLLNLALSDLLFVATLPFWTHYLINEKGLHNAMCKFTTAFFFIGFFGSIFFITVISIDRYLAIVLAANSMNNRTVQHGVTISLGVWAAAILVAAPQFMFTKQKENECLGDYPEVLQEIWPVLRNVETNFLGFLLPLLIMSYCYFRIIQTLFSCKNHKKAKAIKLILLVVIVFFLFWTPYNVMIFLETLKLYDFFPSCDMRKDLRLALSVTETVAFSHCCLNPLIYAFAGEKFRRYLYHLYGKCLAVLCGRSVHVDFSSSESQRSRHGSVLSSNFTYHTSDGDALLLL
As to the kind of experiment: Inhibition of CX3CR1.

Calls of active or inactive are those of the source. No cut-off for these calls is given here.

Sequence of C-C chemokine receptor type 5 (Homo sapiens) (P51681 whole entry, looked up): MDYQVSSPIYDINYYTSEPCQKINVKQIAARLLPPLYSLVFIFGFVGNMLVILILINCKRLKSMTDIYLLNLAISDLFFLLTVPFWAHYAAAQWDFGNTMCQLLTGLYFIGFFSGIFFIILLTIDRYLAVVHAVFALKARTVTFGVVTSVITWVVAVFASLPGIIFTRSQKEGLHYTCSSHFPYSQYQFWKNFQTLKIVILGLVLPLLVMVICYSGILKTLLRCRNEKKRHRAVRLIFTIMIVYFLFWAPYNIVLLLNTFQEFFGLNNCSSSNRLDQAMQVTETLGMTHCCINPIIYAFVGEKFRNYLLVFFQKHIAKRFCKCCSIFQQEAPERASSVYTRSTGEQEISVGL

`O=C(NCc1ccc(Cl)cc1)[C@H]1CCCN1C(=O)Nc1ccc(Cl)cc1`: the 50% inhibitory concentration (IC50) in series [1] was > 75000 nM.
With `CCN(Cc1ccc(Cl)cc1)C(=O)[C@H]1CCCN1C(=O)Nc1ccc(Cl)cc1`, in series [1], the IC50 came to 270 nM.
Turning to `CN(Cc1ccc(Cl)cc1)C(=O)[C@@H]1CCCN1C(=O)Nc1ccc(C(F)(F)F)cc1`, the IC50 in series [1] is > 28000 nM.
On to `O=C([C@H]1CCCN1C(=O)Nc1ccc(Cl)cc1)N(CCO)Cc1ccc(Cl)cc1`, for which, in series [1], the IC50 turned out to be 540 nM.
On to `CN(Cc1ccc(Cl)cc1)C(=O)[C@H]1CCCN1C(=O)Nc1ccc(C(F)(F)F)cc1Cl`, for which the IC50 in series [1] was 120 nM. In addition, the remaining at 0.5 h, 1 µM in series [2] is 68%; in series [3] it was 73%. The same compound showed an AUC(0-t) at 6 h in [4] of 2060 ng·h/mL. The peak level in series [5] (Cmax) was 437 ng/mL.
Consider `CN(Cc1ccc(Cl)cc1)C(=O)[C@H]1CCCN1C(=O)Nc1ccc(C#N)cc1`, for which the IC50 in series [1] is 720 nM.
Consider `O=C([C@H]1CCCN1C(=O)Nc1ccc(Cl)cc1)N(CCO)Cc1ccccc1Cl`, for which the IC50 in [1] turned out to be 43000 nM.
The same measure, in the same setting: to `COc1ccc(CN(C)C(=O)[C@H]2CCCN2C(=O)Nc2ccc(Cl)cc2)cc1` belongs > 77000 nM; to `Cc1ccc(CN(C)C(=O)[C@H]2CCCN2C(=O)Nc2ccc(Cl)cc2)cc1`, 5700 nM; to `CN(Cc1ccc(F)cc1)C(=O)[C@H]1CCCN1C(=O)Nc1ccc(Cl)cc1`, 1300 nM.
Still for that read-out and setting: the figure for `CN(Cc1ccc(Cl)cc1)C(=O)[C@H]1CCCN1C(=O)Nc1ccc(Cl)cc1` is 270 nM; for `Cc1cc(CN(C)C(=O)[C@H]2CCCN2C(=O)Nc2ccc(Cl)cc2)ccc1Cl` it is 4000 nM; for `Cc1cc(Cl)ccc1CN(C)C(=O)[C@H]1CCCN1C(=O)Nc1ccc(Cl)cc1` it is > 100000 nM.
`CN(Cc1ccc(Cl)cc1)C(=O)[C@H]1CCCN1C(=O)Nc1cccc(C(F)(F)F)c1`: the IC50 in series [1] stood at 2950 nM.
On the same count and under the same terms, the figure for `CN(Cc1ccc(Cl)cc1)C(=O)[C@H]1CCN1C(=O)Nc1ccc(C(F)(F)F)cc1` is > 100000 nM.
With `Cc1cc(C(F)(F)F)cc(C)c1NC(=O)N1CCC[C@@H]1C(=O)N(C)Cc1ccc(Cl)cc1`, the IC50 in [1] stood at 11 nM. Further, the remaining at 0.5 h, 1 µM in series [2] was 84%; in [3] it was 74%. The same compound came in with an AUC(0-inf) in series [6] of 611 ng·h/mL. Besides, the Cmax in [5] was determined as 195 ng/mL.
Take `CC(c1ccc(Cl)cc1)N(C)C(=O)[C@H]1CCCN1C(=O)Nc1ccc(Cl)cc1` (stereo partly specified): the half-maximal inhibitory concentration (IC50) in [1] amounted to 4700 nM.
Consider `CN(Cc1ccc(Cl)cc1)C(=O)[C@H]1CCCN1C(=O)Nc1ccc(C(F)(F)F)cc1`, for which, in series [1], the IC50 worked out at 140 nM. The remaining at 0.5 h, 1 µM in series [2] amounted to 74%; in series [3], 78%. The AUC in series [7] is 9390 ng·h/mL. For the same compound, the peak level in series [5] (Cmax) was 834 ng/mL. This compound also yielded a bioavailability in series [8] of 45%. The compound further gave a half-life in series [9] of 4.4 h. In addition, the result in series [10], in series [11], in series [12], in series [13], in series [14] and in series [15] was inactive.
Turning to `Cc1cc(C(F)(F)F)ccc1NC(=O)N1CCC[C@@H]1C(=O)N(C)Cc1ccc(Cl)cc1`, the IC50 in series [1] was found to be 50 nM. In addition, the values for the remaining at 0.5 h, 1 µM in series [2] and in series [3] were 81% and 58%, respectively. In series [4], this compound showed an AUC(0-t) at 6 h of 2590 ng·h/mL. Besides, the highest level in series [5] (Cmax) was 699 ng/mL.
In the case of `Cc1ccc(NC(=O)N2CCC[C@@H]2C(=O)N(C)Cc2ccc(Cl)cc2)cc1`, in [1], the IC50 amounted to 680 nM.
For `CN(Cc1ccc(Cl)cc1)C(=O)[C@H]1CCCN1C(=O)Nc1ccc(F)cc1`, the concentration for half-maximal inhibition (IC50) in series [1] is 700 nM.
On the same count and under the same terms, the figure for `CN(Cc1ccc(C#N)cc1)C(=O)[C@H]1CCCN1C(=O)Nc1ccc(Cl)cc1` is > 13000 nM; for `COc1ccc(NC(=O)N2CCC[C@@H]2C(=O)N(C)Cc2ccc(Cl)cc2)cc1` it is 290 nM; for `O=C([C@H]1CCCN1C(=O)Nc1ccc(Cl)cc1)N(CCO)Cc1cccc(Cl)c1` it is > 100000 nM.
Still for that read-out and setting: the figure for `CCCN(Cc1ccc(Cl)cc1)C(=O)[C@H]1CCCN1C(=O)Nc1ccc(Cl)cc1` is 3600 nM.
On to `CN(Cc1ccc(Cl)cc1)C(=O)[C@H]1CCCN1C(=O)Nc1ccc(C(F)(F)F)cc1F`, for which the IC50 in [1] was 23 nM. For the same compound, the values for the remaining at 0.5 h, 1 µM in series [2] and in [3] were 76% and 93%, respectively. In addition, the AUC(0-t) at 6 h in series [4] was determined as 1240 ng·h/mL. In series [5], this compound had a Cmax of 291 ng/mL.
With `CN(Cc1ccc(C(F)(F)F)cc1)C(=O)[C@H]1CCCN1C(=O)Nc1ccc(Cl)cc1`, in series [1], the IC50 was > 100000 nM.
Same read-out and setting: to `CN(Cc1ccc(Cl)cc1)C(=O)C1CCCCN1C(=O)Nc1ccc(C(F)(F)F)cc1` (stereo unspecified) belongs > 28000 nM.

Values taken from ChEMBL document CHEMBL1140942, “Novel pyrrolidine ureas as C-C chemokine receptor 1 (CCR1) antagonists” (J Med Chem, 2009).
